{"source": "ChEMBL document CHEMBL1139389", "about": "“Discovery of the Poly(ADP-ribose) polymerase (PARP) inhibitor 2-[(R)-2-methylpyrrolidin-2-yl]-1H-benzimidazole-4-carboxamide (ABT-888) for the treatment of cancer” (J Med Chem, 2009)", "key": {"[1]": {"experiment": "Oral bioavailability in Beagle dog at 2.5 mg/kg", "assay_type": "ADME, organism-based, Canis lupus familiaris", "conditions": "in vivo; call rule not given here"}, "[2]": {"experiment": "AUC in Beagle dog at 2.5 mg/kg, po", "assay_type": "ADME, organism-based, Canis lupus familiaris", "design": "dose 2.5 mg/kg, route oral", "conditions": "plasma"}, "[3]": {"experiment": "Cmax in Beagle dog at 2.5 mg/kg, po", "assay_type": "ADME, organism-based, Canis lupus familiaris", "design": "dose 2.5 mg/kg, route oral", "conditions": "in vivo"}, "[4]": {"experiment": "Volume of distribution at steady state in Beagle dog at 2.5 mg/kg", "assay_type": "ADME, organism-based, Canis lupus familiaris", "design": "dose 2.5 mg/kg", "conditions": "in vivo, read-out: Vdss"}, "[5]": {"experiment": "Half life in cynomolgus monkey at 2.5 mg/kg, iv", "assay_type": "ADME, organism-based, Macaca fascicularis", "design": "dose 2.5 mg/kg, route intravenous", "conditions": "in vivo"}, "[6]": {"experiment": "Volume of distribution at steady state in cynomolgus monkey at 2.5 mg/kg", "assay_type": "ADME, organism-based, Macaca fascicularis", "design": "dose 2.5 mg/kg", "conditions": "in vivo, read-out: Vdss"}, "[7]": {"experiment": "Water solubility of compound at physiological pH", "assay_type": "physicochemical"}, "Cytochrome P450 1A2": {"target": "T1, Cytochrome P450 1A2 (Homo sapiens, UniProt P05177)", "T1 sequence (P05177 whole entry)": "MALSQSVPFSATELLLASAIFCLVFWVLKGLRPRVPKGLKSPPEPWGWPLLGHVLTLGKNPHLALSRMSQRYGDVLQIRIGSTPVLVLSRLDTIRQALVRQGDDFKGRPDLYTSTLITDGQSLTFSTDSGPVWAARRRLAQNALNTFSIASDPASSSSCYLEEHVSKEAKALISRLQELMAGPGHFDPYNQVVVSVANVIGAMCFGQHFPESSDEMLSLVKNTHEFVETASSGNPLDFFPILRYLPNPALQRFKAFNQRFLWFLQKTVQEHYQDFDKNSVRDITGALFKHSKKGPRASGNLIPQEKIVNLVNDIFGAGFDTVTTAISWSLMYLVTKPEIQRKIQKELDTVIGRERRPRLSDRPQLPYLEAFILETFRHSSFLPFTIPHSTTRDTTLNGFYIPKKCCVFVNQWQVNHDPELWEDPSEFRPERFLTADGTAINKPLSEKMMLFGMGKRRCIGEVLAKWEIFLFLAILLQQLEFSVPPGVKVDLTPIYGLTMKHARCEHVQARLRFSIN", "experiment": "Inhibition of CYP1A2 in human liver microsomes", "assay_type": "ADME, Microsome"}, "Cytochrome P450 2D6": {"target": "Cytochrome P450 2D6 (Homo sapiens, UniProt P10635)", "sequence (P10635 whole entry)": "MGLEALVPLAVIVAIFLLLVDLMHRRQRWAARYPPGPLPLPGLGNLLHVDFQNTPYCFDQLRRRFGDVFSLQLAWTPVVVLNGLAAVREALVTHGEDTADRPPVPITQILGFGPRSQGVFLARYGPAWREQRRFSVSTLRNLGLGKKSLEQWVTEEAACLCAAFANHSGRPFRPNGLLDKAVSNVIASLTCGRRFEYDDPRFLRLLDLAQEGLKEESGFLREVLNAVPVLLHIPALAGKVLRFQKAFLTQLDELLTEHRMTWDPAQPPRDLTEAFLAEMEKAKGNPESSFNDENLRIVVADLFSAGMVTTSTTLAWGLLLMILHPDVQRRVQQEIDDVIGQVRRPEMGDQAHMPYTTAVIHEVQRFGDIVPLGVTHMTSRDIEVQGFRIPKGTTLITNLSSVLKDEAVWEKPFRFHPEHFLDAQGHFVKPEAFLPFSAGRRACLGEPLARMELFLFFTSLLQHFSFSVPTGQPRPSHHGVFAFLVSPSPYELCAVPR", "experiment": "Inhibition of CYP2D6 in human liver microsomes", "assay_type": "ADME, Microsome"}, "Cytochrome P450 2C19": {"target": "Cytochrome P450 2C19 (Homo sapiens, UniProt P33261)", "sequence (P33261 whole entry)": "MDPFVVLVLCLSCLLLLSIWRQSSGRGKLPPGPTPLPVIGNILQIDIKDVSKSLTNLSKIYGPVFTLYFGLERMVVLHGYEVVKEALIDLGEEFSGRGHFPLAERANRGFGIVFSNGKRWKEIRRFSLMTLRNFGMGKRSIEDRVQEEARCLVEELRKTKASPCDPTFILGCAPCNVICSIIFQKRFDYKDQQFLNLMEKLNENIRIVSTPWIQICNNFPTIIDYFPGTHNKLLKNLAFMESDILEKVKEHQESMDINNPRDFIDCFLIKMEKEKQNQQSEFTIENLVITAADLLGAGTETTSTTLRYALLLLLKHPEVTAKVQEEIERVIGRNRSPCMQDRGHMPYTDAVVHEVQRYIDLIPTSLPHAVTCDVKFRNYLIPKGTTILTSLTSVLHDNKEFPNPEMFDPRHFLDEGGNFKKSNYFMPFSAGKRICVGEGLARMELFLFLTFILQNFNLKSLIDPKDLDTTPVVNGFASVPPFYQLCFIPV", "experiment": "Inhibition of CYP2C19 in human liver microsomes", "assay_type": "ADME, Microsome"}, "Cytochrome P450 2E1": {"target": "Cytochrome P450 2E1 (Homo sapiens, UniProt P05181)", "sequence (P05181 whole entry)": "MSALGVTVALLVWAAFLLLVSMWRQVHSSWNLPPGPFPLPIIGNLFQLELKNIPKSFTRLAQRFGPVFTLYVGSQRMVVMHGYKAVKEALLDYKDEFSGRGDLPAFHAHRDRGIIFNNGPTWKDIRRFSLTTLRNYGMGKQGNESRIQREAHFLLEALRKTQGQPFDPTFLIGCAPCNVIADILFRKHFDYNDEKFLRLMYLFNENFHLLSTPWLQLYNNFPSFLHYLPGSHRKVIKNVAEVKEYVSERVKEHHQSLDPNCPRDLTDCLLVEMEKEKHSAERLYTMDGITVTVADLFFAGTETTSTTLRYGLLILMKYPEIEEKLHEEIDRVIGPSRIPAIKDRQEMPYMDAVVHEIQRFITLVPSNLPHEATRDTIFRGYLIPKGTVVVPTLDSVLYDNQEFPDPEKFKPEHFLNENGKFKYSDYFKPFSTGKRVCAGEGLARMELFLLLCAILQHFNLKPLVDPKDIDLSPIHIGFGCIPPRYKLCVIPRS", "experiment": "Inhibition of CYP2E1 in human liver microsomes", "assay_type": "ADME, Microsome"}, "Cytochrome P450 3A4": {"target": "Cytochrome P450 3A4 (Homo sapiens, UniProt P08684)", "sequence (P08684 whole entry)": "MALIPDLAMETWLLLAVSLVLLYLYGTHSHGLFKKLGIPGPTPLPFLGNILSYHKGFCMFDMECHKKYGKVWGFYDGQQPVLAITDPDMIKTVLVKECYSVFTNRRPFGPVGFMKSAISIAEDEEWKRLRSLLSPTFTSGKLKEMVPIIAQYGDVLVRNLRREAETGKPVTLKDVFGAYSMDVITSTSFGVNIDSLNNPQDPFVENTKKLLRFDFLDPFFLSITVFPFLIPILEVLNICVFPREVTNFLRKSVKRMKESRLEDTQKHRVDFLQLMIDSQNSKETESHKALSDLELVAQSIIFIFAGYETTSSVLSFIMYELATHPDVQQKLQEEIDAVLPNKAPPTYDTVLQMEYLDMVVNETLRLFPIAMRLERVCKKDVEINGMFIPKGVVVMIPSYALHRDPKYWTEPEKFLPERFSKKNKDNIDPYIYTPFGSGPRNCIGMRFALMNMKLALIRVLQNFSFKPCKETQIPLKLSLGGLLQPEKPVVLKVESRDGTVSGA", "experiment": "Inhibition of CYP3A4 in human liver microsomes", "assay_type": "ADME, Microsome"}, "[8]": {"experiment": "Protein binding in human plasma at 5 uM", "assay_type": "ADME, cell-free", "conditions": "read-out: PPB (converted)"}, "[9]": {"experiment": "Protein binding in CD1 mouse plasma at 5 uM", "assay_type": "ADME, cell-free", "conditions": "read-out: PPB (converted)"}, "[10]": {"experiment": "Protein binding in Sprague-Dawley rat plasma at 5 uM", "assay_type": "ADME, cell-free", "conditions": "read-out: PPB (converted)"}, "[11]": {"experiment": "Protein binding in Beagle dog plasma at 5 uM", "assay_type": "ADME, cell-free, Canis lupus familiaris", "conditions": "read-out: PPB (converted)"}, "[12]": {"experiment": "Protein binding in cynomolgus monkey plasma at 5 uM", "assay_type": "ADME, cell-free, Macaca fascicularis", "conditions": "read-out: PPB (converted)"}, "B16-F10 [13]": {"test_system": "B16-F10", "experiment": "Antitumor activity against mouse B16F10 cells xenografted in C57BL/6 mouse assessed as growth inhibition at 12.5 mg/kg/day, po after 14 days relative to control", "assay_type": "functional"}, "B16-F10 [14]": {"test_system": "B16-F10", "experiment": "Potentiation of temozolomide-induced cytotoxicity against mouse B16F10 cells xenografted in C57BL/6 mouse assessed as growth inhibition at 5 mg/kg/day, po after 17 days relative to temozolomide monotherapy", "assay_type": "functional", "how_it_was_run": "(§1)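 B16F10 syngeneic model: 6×10^4 cells in 50% matrigel injected sc into the flank of 6–8 week old female C57BL/6 mice (20 g), allocated to groups by injection order. Inhibitor given po bid days 6–11 at 1, 5 or 12.5 mg/kg/day; temozolomide 50 mg/kg/day po qd days 6–11. Tumor volume by caliper as L×W²/2; TGI versus temozolomide alone.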"}, "B16-F10 [15]": {"test_system": "B16-F10", "experiment": "Potentiation of temozolomide-induced cytotoxicity against mouse B16F10 cells xenografted in C57BL/6 mouse assessed as growth inhibition at 1 mg/kg/day, po after 17 days relative to temozolomide monotherapy", "assay_type": "functional", "how_it_was_run": "as §1"}, "MX1 [16]": {"test_system": "MX1", "experiment": "Potentiation of carboplatin-induced cytotoxicity against human MX1 cells xenografted in SCID mouse assessed as growth inhibition at 1 mg/kg/day, sc osmotic minipump after 42 days relative to carboplatin monotherapy", "assay_type": "functional", "conditions": "route subcutaneous", "how_it_was_run": "(§2)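 MX-1 xenograft: 0.2 cc of 1:10 tumor brei injected sc into the flank of female SCID mice on day 0; size-matched on day 15, 10 mice/group. Inhibitor 1–50 mg/kg/day by sc osmotic minipump for 14 days from day 18; carboplatin 10 mg/kg ip on days 20, 24 and 28. Caliper volumes as L×W²/2; TGI relative to carboplatin alone.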"}, "MX1 [17]": {"test_system": "MX1", "experiment": "Potentiation of carboplatin-induced cytotoxicity against human MX1 cells xenografted in SCID mouse assessed as growth inhibition at 12.5 mg/kg/day, sc osmotic minipump after 42 days relative to carboplatin monotherapy", "assay_type": "functional", "conditions": "route subcutaneous", "how_it_was_run": "as §2"}, "MX1 [18]": {"test_system": "MX1", "experiment": "Potentiation of carboplatin-induced cytotoxicity against human MX1 cells xenografted in SCID mouse assessed as growth inhibition at 5 mg/kg/day, sc osmotic minipump after 42 days relative to carboplatin monotherapy", "assay_type": "functional", "conditions": "route subcutaneous", "how_it_was_run": "as §2"}, "MX1 [19]": {"test_system": "MX1", "experiment": "Potentiation of cyclophosphamide-induced cytotoxicity against human MX1 cells xenografted in SCID mouse assessed as growth inhibition at 5 mg/kg/day, sc osmotic minipump after 48 days relative to cyclophosphamide monotherapy", "assay_type": "functional", "conditions": "route subcutaneous", "how_it_was_run": "(§3)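 Female SCID mice bearing sc MX-1 brei (0.2 cc of 1:10, day 0), size-matched on day 15, 10 per group. Inhibitor 5, 12.5 or 25 mg/kg/day by sc osmotic minipump for 14 days from day 18; cyclophosphamide 12.5 mg/kg ip on days 20, 24 and 28. Volumes from caliper L×W²/2; TGI versus cyclophosphamide alone.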"}, "MX1 [20]": {"test_system": "MX1", "experiment": "Potentiation of cyclophosphamide-induced cytotoxicity against human MX1 cells xenografted in SCID mouse assessed as growth inhibition at 12.5 mg/kg/day, sc osmotic minipump after 48 days relative to cyclophosphamide monotherapy", "assay_type": "functional", "conditions": "route subcutaneous", "how_it_was_run": "as §3"}, "MX1 [21]": {"test_system": "MX1", "experiment": "Potentiation of carboplatin-induced cytotoxicity against human MX1 cells xenografted in SCID mouse assessed as growth inhibition at 50 mg/kg/day, sc osmotic minipump after 42 days relative to carboplatin monotherapy", "assay_type": "functional", "conditions": "route subcutaneous", "how_it_was_run": "as §2"}, "MX1 [22]": {"test_system": "MX1", "experiment": "Potentiation of carboplatin-induced cytotoxicity against human MX1 cells xenografted in SCID mouse assessed as growth inhibition at 25 mg/kg/day, sc osmotic minipump after 42 days relative to carboplatin monotherapy", "assay_type": "functional", "conditions": "route subcutaneous", "how_it_was_run": "as §2"}, "[23]": {"experiment": "Oral bioavailability in CD1 mouse at 10 mg/kg", "assay_type": "ADME, organism-based", "conditions": "in vivo", "how_it_was_run": "(§4)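 Mouse PK: oral dose 10 mg/kg in 2.5% EtOH, 1 drop Tween-80, 25% PEG400 in PBS; iv dose 3 mg/kg in 2.5% EtOH, 5% DMSO, 1 drop Tween-80, 25% PEG400 in PBS. Oral bioavailability, iv half-life, oral AUC and Cmax derived from plasma profiles.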"}, "[24]": {"experiment": "AUC in CD1 mouse at 10 mg/kg, po", "assay_type": "ADME, organism-based", "design": "dose 10 mg/kg, route oral", "conditions": "plasma", "how_it_was_run": "as §4"}, "[25]": {"experiment": "Volume of distribution at steady state in CD1 mouse at 10 mg/kg", "assay_type": "ADME, organism-based", "design": "dose 10 mg/kg", "conditions": "in vivo, read-out: Vdss"}, "[26]": {"experiment": "Half life in Sprague-Dawley rat at 5 mg/kg, iv", "assay_type": "ADME, organism-based", "design": "dose 5 mg/kg, route intravenous", "conditions": "in vivo"}, "[27]": {"experiment": "AUC in Sprague-Dawley rat at 5 mg/kg, po", "assay_type": "ADME, organism-based", "design": "dose 5 mg/kg, route oral", "conditions": "plasma"}, "[28]": {"experiment": "Cmax in Sprague-Dawley rat at 5 mg/kg, po", "assay_type": "ADME, organism-based", "design": "dose 5 mg/kg, route oral", "conditions": "in vivo"}}, "data": [{"smiles": "C[C@]1(c2nc3c(C(N)=O)cccc3[nH]2)CCCN1", "note": "[VELIPARIB]", "values": [{"measurement": "bioavailability", "setting": "[1]", "result": 72, "unit": "%"}, {"measurement": "AUC", "setting": "[2]", "result": 3200, "unit": "ng·h/mL"}, {"measurement": "Cmax", "setting": "[3]", "result": 800, "unit": "ng/mL"}, {"measurement": "Vd", "setting": "[4]", "result": 2.2, "unit": "L/kg"}, {"measurement": "half-life", "setting": "[5]", "result": 1.9, "unit": "h"}, {"measurement": "Vd", "setting": "[6]", "result": 3.1, "unit": "L/kg"}, {"measurement": "solubility", "setting": "[7]", "result": "> 5000", "unit": "µg/mL"}, {"measurement": "Activity", "setting": "Cytochrome P450 1A2", "result": "Not Active"}, {"measurement": "Activity", "setting": "Cytochrome P450 2D6", "result": "Not Active"}, {"measurement": "Activity", "setting": "Cytochrome P450 2C19", "result": "Not Active"}, {"measurement": "Activity", "setting": "Cytochrome P450 2E1", "result": "Not Active"}, {"measurement": "Activity", "setting": "Cytochrome P450 3A4", "result": "Not Active"}, {"measurement": "fraction unbound at 5 µM", "setting": "[8]", "result": 0.59}, {"measurement": "fraction unbound at 5 µM", "setting": "[9]", "result": 0.59}, {"measurement": "fraction unbound at 5 µM", "setting": "[10]", "result": 0.59}, {"measurement": "fraction unbound at 5 µM", "setting": "[11]", "result": 0.59}, {"measurement": "fraction unbound at 5 µM", "setting": "[12]", "result": 0.59}, {"measurement": "TGI", "setting": "B16-F10 [13]", "result": 28, "unit": "%"}, {"measurement": "TGI", "setting": "B16-F10 [14]", "result": 60, "unit": "%"}, {"measurement": "TGI", "setting": "B16-F10 [15]", "result": 43, "unit": "%"}, {"measurement": "TGI", "setting": "MX1 [16]", "result": 21, "unit": "%"}, {"measurement": "TGI", "setting": "MX1 [17]", "result": 58, "unit": "%"}, {"measurement": "TGI", "setting": "MX1 [18]", "result": 17, "unit": "%"}, {"measurement": "TGI", "setting": "MX1 [19]", "result": 31, "unit": "%"}, {"measurement": "TGI", "setting": "MX1 [20]", "result": 33, "unit": "%"}, {"measurement": "TGI", "setting": "MX1 [21]", "result": 91, "unit": "%"}, {"measurement": "TGI", "setting": "MX1 [22]", "result": 78, "unit": "%"}, {"measurement": "bioavailability", "setting": "[23]", "result": 92, "unit": "%"}, {"measurement": "AUC", "setting": "[24]", "result": 2200, "unit": "ng·h/mL"}, {"measurement": "Vd", "setting": "[25]", "result": 9.4, "unit": "L/kg"}, {"measurement": "half-life", "setting": "[26]", "result": 1.2, "unit": "h"}, {"measurement": "AUC", "setting": "[27]", "result": 1500, "unit": "ng·h/mL"}, {"measurement": "Cmax", "setting": "[28]", "result": 500, "unit": "ng/mL"}]}]}
